In ChEMBL document CHEMBL1131030, “Synthesis and evaluation of a series of novel 2-[(4-chlorophenoxy)methyl]benzimidazoles as selective neuropeptide Y Y1 receptor antagonists” (J Med Chem, 1998):

Tests used:
[1] = biological target: T1, Neuropeptide Y receptor type 1 (Homo sapiens, UniProt P25929); assay: In vitro binding affinity towards human neuropeptide Y receptor type 1, determined by measuring its ability to displace [125]peptide YY
T1 sequence (P25929 whole entry): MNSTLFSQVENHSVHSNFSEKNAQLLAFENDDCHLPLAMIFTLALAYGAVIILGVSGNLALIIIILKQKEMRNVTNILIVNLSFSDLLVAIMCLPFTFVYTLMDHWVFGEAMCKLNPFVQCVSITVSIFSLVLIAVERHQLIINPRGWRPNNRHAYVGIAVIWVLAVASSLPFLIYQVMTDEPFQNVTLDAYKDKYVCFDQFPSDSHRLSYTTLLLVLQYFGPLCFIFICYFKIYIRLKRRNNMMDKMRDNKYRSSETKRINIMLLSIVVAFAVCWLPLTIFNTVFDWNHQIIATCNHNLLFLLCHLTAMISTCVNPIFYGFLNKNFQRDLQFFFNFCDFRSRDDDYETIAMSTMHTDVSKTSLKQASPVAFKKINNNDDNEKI

SK-N-MC = assay: In vitro functional activity determined by its ability to antagonize 1 nM NPYs inhibition of forskolin -stimulated cyclic AMP accumulation in SK-N-MC cells; format: cell-based, Homo sapiens
Method in brief: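 SK-N-MC cells were stimulated with forskolin. NPY (1 nM) and antagonist were added at the same time and incubated for only 15 min, to avoid receptor desensitization. Read-out was reversal of the NPY-induced inhibition of cAMP accumulation.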

Ki [1] [nM]	Structure (SMILES)	Ki (SK-N-MC) [nM]
7	Clc1ccc(OCc2nc3c(OCCC4CCNCC4)cccc3n2CCCC2CCCNC2)cc1 (configuration not stated)	15
1280	Clc1ccc(OCc2nc3ccccc3n2CCC2CCCNC2)cc1 (configuration not stated)	–
980	Clc1ccc(OCc2nc3ccccc3n2CCCC2CCNCC2)cc1	–
1290	Cc1ccc2c(c1)nc(COc1ccc(Cl)cc1)n2CCCC1CCCNC1.Cc1ccc2nc(COc3ccc(Cl)cc3)n(CCCC3CCCNC3)c2c1 (configuration not stated)	–
97	Cc1cccc2c1nc(COc1ccc(Cl)cc1)n2CCCC1CCCNC1 (configuration not stated)	–
29	Clc1ccc(OCc2nc3c(OCCC4CCCCN4)cccc3n2CCCC2CCCNC2)cc1 (configuration not stated)	–
43	Clc1ccc(OCc2nc3c(OCCN4CCCCC4)cccc3n2CCCC2CCCNC2)cc1 (configuration not stated)	240
16	Clc1ccc(OCc2nc3c(OCCCC4CCCCN4)cccc3n2CCCC2CCCNC2)cc1 (configuration not stated)	53
17	Clc1ccc(OCc2nc3c(OCCC[C@@H]4CCCNC4)cccc3n2CCC[C@H]2CCCNC2)cc1	65
–	N=C(N)NCCCC(NC(=O)C(c1ccccc1)c1ccccc1)C(=O)NCc1ccc(O)cc1 (configuration not stated)	11
30	Clc1ccc(OCc2nc3c(OCCCC4CCCNC4)cccc3n2CCCC2CCCNC2)cc1 (configuration not stated)	77
> 100000	Clc1ccc(OCc2nc3ccccc3n2CCN2CCCCC2)cc1	–
1210	Clc1ccc(OCc2nc3ccccc3n2CCCCC2CCCNC2)cc1 (configuration not stated)	–
700	Clc1ccc(OCc2nc3ccccc3n2CCCC2CCCNC2)cc1 (configuration not stated)	–
6	Clc1ccc(OCc2nc3c(OCCC[C@@H]4CCCNC4)cccc3n2CCC[C@@H]2CCCNC2)cc1	87
1.7	Clc1ccc(OCc2nc3c(OCCCN4CCCCC4)cccc3n2CCCC2CCCNC2)cc1 (configuration not stated)	2.7
940	Clc1ccc(OCc2nc3ccccc3n2CCC2CCNCC2)cc1	–
5300	Oc1cccc2c1nc(COc1ccc(Cl)cc1)n2CCCC1CCCNC1 (configuration not stated)	–
152	Clc1ccc(OCc2nc3c(OCCCC4CCNCC4)cccc3n2CCCC2CCCNC2)cc1 (configuration not stated)	119
41	Clc1ccc(OCc2nc3c(OCCC[C@H]4CCCNC4)cccc3n2CCC[C@H]2CCCNC2)cc1	153
27	Clc1ccc(OCc2nc3c(OCCC[C@H]4CCCNC4)cccc3n2CCC[C@@H]2CCCNC2)cc1	137
3230	Clc1ccc(OCc2nc3ccccc3n2CCCC2CCCCN2)cc1 (configuration not stated)	–
18	Clc1ccc(OCc2nc3c(OCCC4CCCNC4)cccc3n2CCCC2CCCNC2)cc1 (configuration not stated)	91
7020	Clc1ccc(OCc2nc3ccccc3n2CCCN2CCCCC2)cc1	–
7860	Clc1ccc(OCc2nc3ccccc3n2CCC2CCCCN2)cc1 (configuration not stated)	–
400	Cc1cccc2nc(COc3ccc(Cl)cc3)n(CCCC3CCCNC3)c12 (configuration not stated)	–
